Laboratory results as given in ChEMBL document CHEMBL4715838, “Novel diosgenin derivatives containing 1,3,4-oxadiazole/thiadiazole moieties as potential antitumor agents: Design, synthesis and cytotoxic evaluation” (Eur J Med Chem, 2020).
Active and inactive are the calls of the source. The calls are words filed in the database; no cut-off is given here.

Tests used:
[1] = tested on: MCF7; assay: Cytotoxicity against human MCF7 cells assessed as reduction in cell viability measured after 48 hrs by MTT assay; format: functional, cell-based; conditions: MCF7, 48 h
How it was run: (§1)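 Cells in DMEM with 10% FBS, penicillin/streptomycin, 37 °C, 5% CO2. Seeded at 5×10^3 per well directly into medium holding graded concentrations of sample and incubated 48 h. MTT (5 mg/mL in PBS) added for 4 h, medium replaced with DMSO, absorbance read at 492 nm. IC50 taken as the concentration giving 50% inhibition of proliferation; three replicates, means ± SD.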

[2] = tested on: HepG2; assay: Cytotoxicity against human HepG2 cells assessed as reduction in cell viability measured after 48 hrs by MTT assay; format: functional, cell-based; conditions: HepG2, 48 h; how it was run: as §1
[3] = tested on: HCT-116; assay: Cytotoxicity against human HCT-116 cells assessed as reduction in cell viability measured after 48 hrs by MTT assay; format: functional, cell-based; conditions: HCT-116, 48 h; how it was run: as §1
[4] = tested on: HepG2; assay: Potency index, ratio of diosgenin IC50 to test compound IC50 for cytotoxicity against human HepG2 cells assessed as reduction in cell viability; format: functional
[5] = tested on: GES1; assay: Cytotoxicity against human GES1 cells assessed as reduction in cell viability measured after 48 hrs by MTT assay; format: cell-based; conditions: GES1, 48 h; how it was run: as §1
[6] = tested on: A549; assay: Cytotoxicity against human A549 cells assessed as reduction in cell viability measured after 48 hrs by MTT assay; format: functional, cell-based; conditions: A549, 48 h; how it was run: as §1
[7] = tested on: A549; assay: Induction of apoptosis in human A549 cells assessed as membrane blebbing at 30 uM measured after 48 hrs by phase contrast microscopic analysis; format: functional, cell-based
How it was run: (§2)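 A549 seeded at 2×10^5 cells/well and allowed to settle 24 h. Then exposed 48 h to test compound (15 or 30 μM) or diosgenin (30 μM); controls received 0.1% DMSO. Cell shape examined by phase contrast microscopy.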

[8] = tested on: A549; assay: Induction of apoptosis in human A549 cells assessed as late apoptotic cells at 15 uM after 48 hrs by AnnexinV-FITC/propidium iodide staining based flow cytometry analysis (reference value: 1 to 3.1 %); format: functional
[9] = tested on: A549; assay: Induction of apoptosis in human A549 cells assessed as cell shrinkage at 30 uM measured after 48 hrs by phase contrast microscopic analysis; format: functional, cell-based; how it was run: as §2
[10] = tested on: A549; assay: Induction of apoptosis in human A549 cells assessed as increase in cleaved PARP expression at 15 to 30 uM by Western blot analysis; format: functional, cell-based; conditions: dose 15-30 µM
How it was run: (§3)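 A549 treated with compound (0, 7.5, 15, 30 μM) or diosgenin (0, 15, 30 μM), lysed in RIPA and boiled 10 min. 30 μg protein run on 10% SDS-PAGE, blotted to nitrocellulose, blocked in 5% BSA. Primary antibodies used at 1:1000, HRP secondary at 1:5000 for 2 h, ECL detection. β-actin served as loading control.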

[11] = tested on: A549; assay: Induction of apoptosis in human A549 cells assessed as late apoptotic cells at 30 uM after 48 hrs by AnnexinV-FITC/propidium iodide staining based flow cytometry analysis (reference value: 1 to 3.1 %); format: functional
[12] = tested on: A549; assay: Induction of apoptosis in human A549 cells assessed as increase in cleaved caspase 9 expression at 15 to 30 uM by Western blot analysis; format: functional, cell-based; conditions: dose 15-30 µM; how it was run: as §3
[13] = tested on: A549; assay: Induction of apoptosis in human A549 cells assessed as cell rounding at 30 uM measured after 48 hrs by phase contrast microscopic analysis; format: functional, cell-based; how it was run: as §2
[14] = tested on: A549; assay: Induction of apoptosis in human A549 cells assessed as formation of apoptotic bodies at 30 uM measured after 48 hrs by phase contrast microscopic analysis; format: functional, cell-based; how it was run: as §2
[15] = tested on: A549; assay: Induction of apoptosis in human A549 cells assessed as increase in cleaved caspase 3 expression at 15 to 30 uM by Western blot analysis; format: functional, cell-based; conditions: dose 15-30 µM; how it was run: as §3
[16] = tested on: A549; assay: Induction of apoptosis in human A549 cells assessed as early apoptotic cells at 30 uM after 48 hrs by AnnexinV-FITC/propidium iodide staining based flow cytometry analysis (reference value: 0.5 to 2.3 %); format: functional
[17] = tested on: A549; assay: Induction of apoptosis in human A549 cells assessed as early apoptotic cells at 15 uM after 48 hrs by AnnexinV-FITC/propidium iodide staining based flow cytometry analysis (reference value: 0.5 to 2.3 %); format: functional

Row | SMILES | IC50 [1] [µM] | IC50 [2] [µM] | IC50 [3] [µM] | IC50 [5] [µM] | IC50 [6] [µM] | other results
1 | C[C@H]1[C@H]2[C@H](C[C@H]3[C@@H]4CC=C5C[C@@H](O)CC[C@]5(C)[C@H]4CC[C@]23C)O[C@@H]1CC[C@@H](C)c1nnc(-c2ccccc2)s1 | 27.4 | 32.1 | 48.9 | 527 | 15 | Ratio IC50 [4]: 1.05
2 | C[C@H]1[C@H]2[C@H](C[C@H]3[C@@H]4CC=C5C[C@@H](O)CC[C@]5(C)[C@H]4CC[C@]23C)O[C@@H]1CC[C@@H](C)c1nnc(-c2cccnc2)s1 | > 100 | 8.83 | 51.6 | 354 | 7.68 | –
3 | CC(=O)O[C@H]1CC[C@@]2(C)C(=CC[C@H]3[C@@H]4C[C@@H]5O[C@H](CC[C@@H](C)c6nnc(-c7ccccc7)o6)[C@@H](C)[C@@H]5[C@@]4(C)CC[C@@H]32)C1 | > 100 | 63.2 | > 100 | 82.3 | 84.5 | –
4 | C[C@H]1[C@H]2[C@H](C[C@H]3[C@@H]4CC=C5C[C@@H](O)CC[C@]5(C)[C@H]4CC[C@]23C)O[C@@H]1CC[C@@H](C)c1nnc(-c2cccnc2)o1 | > 100 | > 100 | > 100 | 199 | 98.1 | –
5 | CC(=O)O[C@H]1CC[C@@]2(C)C(=CC[C@H]3[C@@H]4C[C@@H]5O[C@H](CC[C@@H](C)c6nnc(-c7cccnc7)o6)[C@@H](C)[C@@H]5[C@@]4(C)CC[C@@H]32)C1 | > 100 | 82.6 | 72.5 | 62.4 | 33.5 | –
6 | C[C@H]1[C@H]2[C@H](C[C@H]3[C@@H]4CC=C5C[C@@H](O)CC[C@]5(C)[C@H]4CC[C@]23C)O[C@@H]1CC[C@@H](C)c1nnc(-c2ccccc2)o1 | 53 | 39.5 | > 100 | 120 | 64.2 | –
7 | CO[C@@]12[C@H](COC(N)=O)C3=C(C(=O)C(C)=C(N)C3=O)N1C[C@@H]1N[C@@H]12 [MITOMYCIN] | 16.7 | 32.6 | 11 | 21.1 | 11 | –
8 | Cc1nnc([C@H](C)CC[C@H]2O[C@H]3C[C@H]4[C@@H]5CC=C6C[C@@H](O)CC[C@]6(C)[C@H]5CC[C@]4(C)[C@H]3[C@@H]2C)o1 | 20.4 | 34.2 | 51.6 | 72.8 | 30.4 | –
9 | CC(=O)O[C@H]1CC[C@@]2(C)C(=CC[C@H]3[C@@H]4C[C@@H]5O[C@H](CC[C@@H](C)c6nnc(C)o6)[C@@H](C)[C@@H]5[C@@]4(C)CC[C@@H]32)C1 | 44.8 | 57.6 | 78.8 | 98.2 | 34.4 | –
10 | CC(=O)O[C@H]1CC[C@@]2(C)C(=CC[C@H]3[C@@H]4C[C@@H]5O[C@H](CC[C@H](C)c6nnc(-c7cccc8ccccc78)s6)[C@@H](C)[C@@H]5[C@@]4(C)CC[C@@H]32)C1 | – | – | > 100 | – | > 100 | –
11 | CC(=O)O[C@H]1CC[C@@]2(C)C(=CC[C@H]3[C@@H]4C[C@@H]5O[C@H](CC[C@H](C)c6nnc(-c7cccc8ccccc78)o6)[C@@H](C)[C@@H]5[C@@]4(C)CC[C@@H]32)C1 | – | – | – | 70.1 | – | –
12 | COc1ccc(-c2nnc([C@H](C)CC[C@H]3O[C@H]4C[C@H]5[C@@H]6CC=C7C[C@@H](OC(C)=O)CC[C@]7(C)[C@H]6CC[C@]5(C)[C@H]4[C@@H]3C)o2)cc1 | – | – | – | 151 | – | –
13 | CC(=O)O[C@H]1CC[C@@]2(C)C(=CC[C@H]3[C@@H]4C[C@@H]5O[C@H](CC[C@@H](C)c6nnc(C)s6)[C@@H](C)[C@@H]5[C@@]4(C)CC[C@@H]32)C1 | 47.7 | 34.2 | > 100 | 75.8 | 40.3 | –
14 | COc1ccc(-c2nnc([C@H](C)CC[C@H]3O[C@H]4C[C@H]5[C@@H]6CC=C7C[C@@H](O)CC[C@]7(C)[C@H]6CC[C@]5(C)[C@H]4[C@@H]3C)o2)cc1 | – | – | > 100 | – | – | –
15 | C[C@H]1[C@H]2[C@H](C[C@H]3[C@@H]4CC=C5C[C@@H](O)CC[C@]5(C)[C@H]4CC[C@]23C)O[C@@H]1CC[C@H](C)c1nnc(-c2cccc3ccccc23)s1 | 63.8 | 32.9 | 46.6 | 201 | 18.3 | Ratio IC50 [4]: 1.02
16 | Cc1nnc([C@H](C)CC[C@H]2O[C@H]3C[C@H]4[C@@H]5CC=C6C[C@@H](O)CC[C@]6(C)[C@H]5CC[C@]4(C)[C@H]3[C@@H]2C)s1 | 33.8 | 33.2 | 48.9 | 107 | 36.7 | –
17 | COc1ccc(-c2nnc([C@H](C)CC[C@H]3O[C@H]4C[C@H]5[C@@H]6CC=C7C[C@@H](O)CC[C@]7(C)[C@H]6CC[C@]5(C)[C@H]4[C@@H]3C)s2)cc1 | > 100 | 23.1 | > 100 | 209 | 16.4 | –
18 | C[C@H]1[C@H]2[C@H](C[C@H]3[C@@H]4CC=C5C[C@@H](O)CC[C@]5(C)[C@H]4CC[C@]23C)O[C@@H]1CC[C@H](C)c1nnc(-c2cccc3ccccc23)o1 | 69.7 | 29.2 | > 100 | 298 | 31.3 | –
19 | C[C@@H]1CC[C@@]2(OC1)O[C@H]1C[C@H]3[C@@H]4CC=C5C[C@@H](O)CC[C@]5(C)[C@H]4CC[C@]3(C)[C@H]1[C@@H]2C [DISOGENIN] | 23.9 | 33.9 | 49.1 | 101 | 26.4 | Activity [7]: inactive; Activity [8]: 3.1%; Activity [9]: inactive; Activity [10]: inactive; Activity [11]: 2%; Activity [12]: inactive; Activity [13]: inactive; Activity [14]: inactive; Activity [15]: inactive; Activity [16]: 2.5%; Activity [17]: 2.3%
